Source: PubChem BioAssay AID488811 (Sanford-Burnham Center for Chemical Genomics, 2010)
Calls of active or inactive are those of the source.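 How the source made its calls: active means mean EC50 below 10 µM; inactive means the rest.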

Molecular target: Apelin receptor (Homo sapiens) (UniProt P35414)
Assay: apelin receptor activator analogs – cell-based, luminescence, SAR follow-up (AID 488811)
Settings: CHO-K1 AGTRL-1 PathHunter beta-arrestin
Outline: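 Test system – CHO-K1 cells with ProLink-tagged APJ and β-arrestin–β-gal acceptor fusion · Compound dosing – serially dosed compounds from 2 mM DMSO stocks · Schedule – cells seeded overnight, compounds 90 min at 25 °C, dark · Technique – β-gal complementation luminescence, 60 min reagent incubation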

Chain of Apelin receptor (Homo sapiens) (P35414 whole entry, looked up): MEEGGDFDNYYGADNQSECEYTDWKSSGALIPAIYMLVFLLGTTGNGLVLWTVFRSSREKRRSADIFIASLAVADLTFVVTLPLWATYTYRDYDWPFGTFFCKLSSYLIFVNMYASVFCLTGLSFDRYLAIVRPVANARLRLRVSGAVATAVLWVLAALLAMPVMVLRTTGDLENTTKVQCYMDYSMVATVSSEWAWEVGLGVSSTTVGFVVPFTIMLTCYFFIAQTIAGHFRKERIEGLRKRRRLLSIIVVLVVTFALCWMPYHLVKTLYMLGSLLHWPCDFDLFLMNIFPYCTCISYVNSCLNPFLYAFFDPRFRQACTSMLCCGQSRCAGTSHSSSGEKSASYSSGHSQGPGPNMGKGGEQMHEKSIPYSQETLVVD

SMILES | EC50
CCCSc1nc(O)c(CC)c(=O)n1C(C)CC (stereo not drawn) | inactive
CC1=C/C(=N/OS(=O)(=O)c2ccccc2)C(C)=CC1=O | 6.82 µM
CC1=C/C(=N/OS(=O)(=O)c2ccc(C)cc2)C=CC1=O | > 79 µM (inactive)
C=CCn1c(SCc2ccccc2)nc(O)c(CC)c1=O | > 79 µM (inactive)
COc1ccc(S(=O)(=O)ON=C2C=C(C)C(=O)C(C)=C2)cc1 | 2.56 µM
CC1=CC(=O)C=C(C)C1=NOS(=O)(=O)c1ccccc1 | > 79 µM (inactive)
CCCCSc1nnc(NC(=O)CSc2nc3ncccc3[nH]2)s1 | > 79 µM (inactive)
CC1=CC(=NOS(=O)(=O)c2ccc(C)cc2)C=C(C)C1=O | 2.52 µM
CCc1c(O)nc(SC)n(C2CCCCC2)c1=O | > 79 µM (inactive)
CCN1/C(=C/C(=O)c2sc(=S)n(CC)c2O)Sc2ccccc21 | > 79 µM (inactive)
CCN1C(c2ccccc2)=C(c2ccccc2)S/C1=C/C=C1\SC(=S)N(C)C1=O | 3.44 µM
Cc1cc(C)n2nc3nc(N4CCOCC4)nc(-c4ccccc4)c3c2n1 | > 79 µM (inactive)
CN(C)CCSc1nc(O)c(-c2ccccc2)c(=O)n1-c1ccccc1 | > 79 µM (inactive)
CC1=CC(=O)C=C/C1=N\OS(=O)(=O)c1ccc(C)cc1 | > 79 µM (inactive)
C=CCSc1nc(O)c(CC)c(=O)n1C1CCCCC1 | > 79 µM (inactive)
CC1=C/C(=N/OS(=O)(=O)c2ccc(C)cc2)C(C(C)C)=CC1=O | 9.9 µM
CC1=C/C(=N\OS(=O)(=O)c2ccc(C)cc2)C(C)=CC1=O | 5.4 µM
C=CCSc1nc(O)c(CC)c(=O)n1C(C)CC (stereo not drawn) | inactive
CC1=C(C)C(=NOS(=O)(=O)c2ccc(C)cc2)C=CC1=O | > 79 µM (inactive)
CCCCSc1nc(O)c(CC)c(=O)n1C1CCCCC1 | > 79 µM (inactive)
CC1=CC(=NOS(=O)(=O)c2ccc(Cl)cc2)C=C(C)C1=O | 2.9 µM
O=S(=O)(Nc1nc(-c2ccccc2)cs1)c1ccc(Br)cc1 | > 79 µM (inactive)

SMILES | EC50
COc1ccc(S(=O)(=O)O/N=C2\C=C(C(C)C)C(=O)C=C2C)cc1 | 4.93 µM
CSc1nc(=O)cc(N)n1-c1ccc(C)cc1 | > 79 µM (inactive)
CCc1c(O)nc(SC)n(C(C)CC)c1=O (stereo not drawn) | > 79 µM (inactive)
Cc1ccc(S(=O)(=O)Nc2nc(-c3ccccc3)cs2)cc1 | > 79 µM (inactive)
CCN1/C(=C\C=C2/SC(=S)N(C)C2=O)Sc2ccccc21 | > 79 µM (inactive)
CC1=CC(=NOS(=O)(=O)c2ccccc2)C=CC1=O | > 79 µM (inactive)
CCc1c(O)nc(SCc2ccccc2)n(C2CCCCC2)c1=O | > 79 µM (inactive)
CC1=CC(=O)C(C(C)C)=C/C1=N/OS(=O)(=O)c1ccccc1 | 5.98 µM
CC1=CC(=NOS(=O)(=O)c2ccccc2)C=C(C)C1=O | 2.5 µM
CC1=C/C(=N\OS(=O)(=O)c2ccc(Cl)cc2)C=CC1=O | > 79 µM (inactive)
Cc1ccc(S(=O)(=O)ON=C2C=CC(=O)C=C2)cc1 | > 79 µM (inactive)
C=CCSc1nc(O)c(CC)c(=O)n1-c1ccc(C)cc1 | > 79 µM (inactive)
CCc1c(O)nc(SCc2ccccc2)n(C(C)CC)c1=O (stereo not drawn) | > 79 µM (inactive)
CCc1c(O)nc(SC(C)CC)n(C(C)CC)c1=O (stereo not drawn) | inactive
CCc1c(O)n(C2CCCCC2)c(=S)[nH]c1=O | > 79 µM (inactive)
COc1ccccc1-n1c(SCC(=O)c2ccccc2)nc(O)cc1=O | inactive
CCSc1nc(O)c(CC)c(=O)n1C1CCCCC1 | > 79 µM (inactive)
CCSc1nc(O)c(CC)c(=O)n1C(C)CC (stereo not drawn) | inactive
CC1=CC(=NOS(=O)(=O)c2ccccc2)C(C(C)C)=CC1=O | 7.43 µM
CC1=CC(=O)C(C(C)C)=CC1=NOS(=O)(=O)c1ccccc1 | 5.74 µM
O=S(=O)(Nc1nc(-c2ccccc2)cs1)c1ccc(Cl)cc1 | > 79 µM (inactive)
